Autophagy mod: alters autophagy in cells | calls only at 10 µM (by protocol) | 190,000 tested, 0.98% active | MEF GFP-LC3 puncta imaging; test concentration mostly 10 µM;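 active = percentage of spot-positive cells more than 3 SD above its plate mean, without a fluorescence outlier flag or 80% toxicity; inconclusive = no clear call, values can overlap the other calls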;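 note: spot-positive cell cutoff set from DMSO-treated cells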
ABCG2 inh: inhibitors of human ABCG2 transporter, ABCB1 counter-screen; Q9UNQ0; inhibition, % at 6.6 µM; IgMXP3 cells, JC-1 efflux, flow cytometry; AID 1325; 190,000 tested, 0.1% active;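 active = inhibition above 80%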;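 note: 0% = DMSO and 100% = nicardipine control wells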
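Test system: IgMXP3 cells (ABCG2) mixed with DDAO far-red-labelled CCRF-Adr cells (ABCB1). Reagent: JC-1 transporter substrate. Compound dosing: single test compound dose, 6.6 µM final. Times: 10 min compound exposure, 25 °C. Detection: flow cytometry of retained JC-1 fluorescence. Read-out basis: efflux inhibition in percent versus controls. Controls: nicardipine and DMSO wells.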
ROMK mod: modulators of human ROMK potassium channel; B-score at 10 µM; 130,000 tested, 2% active; P48048; Tet-inducible ROMK, thallium flux fluorescence; actives lie on both sides; AID 1918;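 active = signal ratio slope over the read window, or its plate-corrected B-score, at least 3 SD from the plate mean, either direction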;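 note: B-score of the F/F0 ratio slope over 7 to 12 s after thallium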
Target sequence (P48048 whole entry, looked up): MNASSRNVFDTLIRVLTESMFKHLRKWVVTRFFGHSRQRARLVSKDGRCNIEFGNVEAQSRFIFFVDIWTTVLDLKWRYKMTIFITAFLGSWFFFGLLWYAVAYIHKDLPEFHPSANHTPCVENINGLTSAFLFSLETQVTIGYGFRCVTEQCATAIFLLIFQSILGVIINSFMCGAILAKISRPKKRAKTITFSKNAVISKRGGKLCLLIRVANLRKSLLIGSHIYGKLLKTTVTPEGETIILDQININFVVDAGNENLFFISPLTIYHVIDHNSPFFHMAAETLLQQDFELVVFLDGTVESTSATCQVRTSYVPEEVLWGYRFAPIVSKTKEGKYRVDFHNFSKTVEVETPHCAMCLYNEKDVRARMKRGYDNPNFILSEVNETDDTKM
ABCB1 block: inhibitors of human ABCB1 transporter, ABCG2 counter-screen; inhibition, % at 6.6 µM; CCRF-Adr cells, JC-1 efflux, flow cytometry; P08183; 190,000 tested, 0.067% active; in the data active = inhibition above about 40%;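 note: 0% = vehicle and 100% = reference inhibitor; higher value means more JC-1 retained so stronger ABCB1 efflux block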
Insulin prom up: MIN6 insulin promoter up-regulation; MIN6 insulin promoter-GFP reporter, high-content imaging; hits give high values; AID 1625; 190,000 tested, 0.3% active; z-score at 5 µM;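 active = z-score above 3 at 5 µM with at least 500 cells counted in the well; inconclusive = wells under 500 cells, flagged as cytotoxic or low count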
sdo1 growth: compounds rescuing growth of sdo1-depleted yeast, bone marrow failure model. S. cerevisiae sdo1-depleted JHY4D growth rescue, OD600 30 h; hits give high values; pdr5 snq2 efflux-pump mutant strain. AID 817. 140,000 tested, 0.21% active. z-score at 10 µM;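 active = z-score above 3 at both the 24 hr and the 30 hr optical density reads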;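 note: z-score against mean and SD of all compound wells on the same plate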
Numbers without * were called inactive; i = inactive; ? = inconclusive; · = no result given; + = active, no number. A selection: hits, their analogues and other compounds. The true share with any hit is near 2.3%.

SMILES	Autophagy mod	ABCG2 inh	ROMK mod	ABCB1 block	Insulin prom up	sdo1 growth
COC(=O)c1ccccc1NC(=O)c1cc(-c2cccs2)on1	+	7	-0.76	1	-0.31	0.94
Cn1c(SCC(=O)Nc2ccc(Br)cc2)nc(O)cc1=O	·	·	-0.071	·	-0.16	·
Cc1cccc(S(=O)(=O)Nc2ccc(C)c3c2OC(C)(C)C3)c1	+	46	-0.45	3	-0.82	0.4
CCSC1=NCCN1C(=O)c1ccc(S(=O)(=O)N(C)C)cc1	i	0	0.2	0	·	·
COc1cccc(/C=N/Nc2nccnc2Cl)c1O	+	13	0.73	0	-3.5	·
Cc1ccc(C(=O)NCC(=O)OCC(=O)NCC(F)(F)F)cc1	i	1	-0.13	0	-0.69	·
S=C(Nc1ccc(Br)cc1Cl)Nn1cnnc1	i	-1	0.62	-1	-0.14	·
CC1CCN(S(=O)(=O)c2ccc3c(c2)C(=NO)c2cc(S(=O)(=O)N4CCC(C)CC4)ccc2-3)CC1	+	0	·	0	?	-0.57
COc1ccc(NC(=O)C2CCCN2C(=O)Nc2ccccc2)cc1OC (stereo not drawn)	i	1	·	0	0.55	0.38
O=C(Cn1cccc1C(=O)c1ccccc1)NCCCN1CCOCC1	i	2	-0.35	0	-0.02	1.6
Cc1cc(C)c(C)c(C(=O)CSc2nnc(-c3ccc4[nH]c(C)c(C)c4c3)o2)c1C	+	16	-0.25	0	-0.93	-2
CCOc1ccc(NC2=NCC(=O)N2Cc2cccs2)cc1	i	4	·	0	4.8*	0.01
CCN(CC)CCN1C(=O)c2oc3ccccc3c(=O)c2C1c1cccc(Br)c1 (stereo not drawn)	i	0	-0.86	0	·	0.34
CCSc1nc2c(cnn2-c2ccccc2)c(=O)n1N	·	·	-0.089	·	0.74	·
Cc1noc(C)c1CSc1nc2ccccc2nc1NS(=O)(=O)c1ccc(Cl)cc1	i	1	-3.1*	0	0.18	-2
CC(=O)Nc1nonc1NC(C)=O	i	2	0.09	1	0.23	1
Cc1cc(Nc2cccc([N+](=O)[O-])c2)c2ccccc2n1	i	4	·	1	-0.36	·
Cc1cc(C(=O)NCc2ccc(S(N)(=O)=O)cc2)ccc1[N+](=O)[O-]	i	-1	-0.16	0	0.03	0.55
Cc1ccc(-c2csc3ncnc(Sc4nnc(CN5CCCCCC5=O)o4)c23)cc1	+	5	·	3	0.74	-1.8
COCCN(CCOC)Cc1cc(=O)oc2cc3c(cc12)CCC3	i	-4	·	-3	3.1*	-0.29
Cc1cccc(S(=O)(=O)c2c(N)n(Cc3ccco3)c3nc4ccccc4nc23)c1	i	0	-2.9*	0	-0.13	0.12
COc1cc(C(=O)NNC(=S)NCc2ccco2)cc(OC)c1OC	i	4	-1.2	1	-1	·
O=C(CSc1nnc(-c2cccnc2)n1CCc1ccccc1)N1CCCCC1	+	1	·	0	0.55	-0.14
COc1ccc(OC)c(NC(=O)CSc2ccc3nnc(-c4cccnc4)n3n2)c1	i	4	1.3	0	1.1	·
COc1cccc(CNC(=O)CCC2CCCN(C(=O)c3ccc(OC)c(F)c3)C2)c1 (stereo not drawn)	i	0	0.44	0	·	·
SMILES	Autophagy mod	ABCG2 inh	ROMK mod	ABCB1 block	Insulin prom up	sdo1 growth
CN1CCN(c2ccc(NC(=O)c3ccc(-c4ccc(Br)cc4)o3)cc2)CC1	+	16	8.1e-05	0	1	·
CCOC(=O)c1ccc2c(c1)N(CC)/C(=C\C=C1/SC(=S)N(CC)C1=O)N2CC	i	·	·	·	·	·
CCC1=Nc2cc(C(=O)NCCCOC)ccc2Sc2ccccc21	+	7	2.3	0	-0.94	-0.11
O=C(N/N=C/c1cccc(Br)c1)c1ccc(Cn2cc(Br)cn2)o1	i	8	0.34	3	-0.42	-0.4
CCOC(=O)N1CCN(C(=O)/C(=C\c2ccc(SC)cc2)NC(=O)c2ccccc2)CC1	·	·	·	·	-0.48	·
CN(C)S(=O)(=O)c1ccc(Cl)c(NC(=O)COC(=O)/C=C/c2ccco2)c1	i	2	-0.0066	0	-0.24	·
COc1ccc(N2CCN(C(=O)c3cc(N4C(=O)C5C6CCC(C6)C5C4=O)ccc3Cl)CC2)cc1 (stereo not drawn)	i	4	-2.3	·	0.34	1
Cc1[nH]n(-c2ccccc2)c(=O)c1C=Nc1cccc2cccnc12	+	-3	0.29	0	-0.82	0.1
c1ccc2c(c1)[nH]c1c(N3CCC4(CC3)OCCO4)ncnc12	i	13	-2.1	1	-4.7	-0.21
Cc1ccc2[nH]c(=O)c(C(c3nnnn3CC3CCCO3)N3CCOCC3)cc2c1 (stereo not drawn)	i	-2	·	0	-0.59	0.64
Cc1ccc(SCc2cc(-c3ccc(Cl)cc3)no2)cc1	i	0	·	0	3.1*	-0.52
CNC1=C(N(C(C)=O)c2ccc(Br)cc2)C(=O)c2ccccc2C1=O	i	6	-1.3	0	?	-0.92
Cc1ccc(-n2c(SCC(=O)N(C)C3CCS(=O)(=O)C3)nc3ccccc3c2=O)cc1 (stereo not drawn)	i	-1	-0.28	-2	0	·
COc1ccc2o/c(=N/NC(=S)Nc3ccccc3)c(C(N)=O)cc2c1	+	3	·	-1	-0.25	0.13
O=c1cc(O)nc(SCc2ccccc2)n1-c1ccc(Cl)cc1	i	-1	-0.3	0	1	·
COc1ccccc1NC(=O)/C(C#N)=C/c1c(C)nn(-c2ccc(F)cc2)c1Cl	i	6	·	0	-0.57	-1.3
CCOC(=O)C1=C(C)NC2=C(C(=O)CC(c3cccs3)C2)C1c1cccs1 (stereo not drawn)	+	3	·	1	-0.31	-0.86
COCCNC(=O)/C(C#N)=c1\s/c(=C\c2ccccc2OC(F)F)c(=O)n1Cc1ccccc1	+	13	0.14	0	0.49	·
COc1ccc(S(=O)(=O)N[C@H](C(=O)O)C(C)C)cc1	i	-1	0.51	54*	0.45	-0.05
Cc1ccccc1NC(=O)/C=C/c1ccc([N+](=O)[O-])s1	+	1	-0.96	0	?	-1.5
O=C(Cc1ccc(Cl)cc1)Nc1ccc(NC(=O)c2cccs2)cc1	+	3	0.1	0	0.26	·
CCOC(=O)c1c(NC(=O)CSc2nc(C)cc(C)c2C#N)sc(C(C)=O)c1C	+	15	0.37	7	-0.95	-0.87
Clc1ccccc1-c1ccc(CN2CCN(c3ccccc3)CC2)o1	i	7	0.24	1	·	-2.4
Cc1ccc(-c2ccc(/C=C(\C#N)C(=O)Nc3cc(C)nn3-c3ccccc3)o2)cc1	+	-1	·	0	·	-1.1

Screens: PubChem, several laboratories
